This is an account of results in ChEMBL document CHEMBL1140371, “Pyrazolo[3,4-c]pyridazines as novel and selective inhibitors of cyclin-dependent kinases” (J Med Chem, 2005).

Molecules are shown by their SMILES. Values joined by “and” are separate entries in the source; they are usually repeats but may differ in a detail not shown here. Identical values can stand only once.

The subject of one assay is HT-29. Kind of assay: Cytotoxic effect against human colon carcinoma cell line (HT-29). The format is functional, cell-based. Summed up: (§1)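 MTT assay on cells in log-phase growth, seeded at 2.5 × 10³ cells/well and kept at 37 °C in 5% CO₂. Compounds were added 24 h after seeding as serial PBS dilutions of a […] DMSO stock. After 72 h exposure, MTT was added for 4 h, then DMSO; absorbance read at 570 nm. At least three experiments; IC50 taken from the mean % absorbance versus concentration.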

Assay [1] can be described thus: Inhibitory concentration against CDK1/Cyclin B complex from Marthasterias glacialis M-phase oocytes. The format is cell-based. As to conditions: oocyte.
Another assay concerns HeLa. Kind of assay: Cytotoxic effect against human cervical carcinoma cell line (HeLa). The assay is classed as functional, cell-based. The procedure, abridged: as §1
For the next assay, the system named is PC-3. Put plainly: Cytotoxic effect against human prostate carcinoma cell line (PC-3). The assay is classed as functional, cell-based. Summed up: as §1

Consider `CC(C)(C)c1ccc(-c2[nH]nc3nnc(N)c-3c2-c2ccc(C(C)(C)C)cc2)cc1`, for which the figures for the IC50 (in the assay on HT-29; in assay [1]; in the assay with HeLa) were 8.5 µM, over 50 µM and 8.78 µM, respectively.

Consider `Nc1[nH]nc2nnc(-c3ccc(C(F)(F)F)cc3)c(-c3ccc(C(F)(F)F)cc3)c12`, for which the figures for the IC50 (with HT-29; in assay [1]; in the assay on HeLa) were over 100 µM, over 50 µM and over 100 µM, respectively.

Consider `COc1ccc(-c2[nH]nc3nnc(N)c-3c2-c2ccc(OC)cc2)cc1`, for which the IC50 (commonly the concentration that inhibits the measured activity by half) was over 100 µM with HT-29, 15 µM in assay [1], over 100 µM in the assay with PC-3 and over 100 µM with HeLa.

Consider `Nc1[nH]nc2nnc(-c3ccccn3)c(-c3ccccn3)c12`, for which the 50% inhibitory concentration (IC50) with HT-29 was 73 µM; in assay [1], over 50 µM; in the assay with HeLa it was over 100 µM.

In the case of `Oc1[nH]nc2nnc(-c3ccccc3)c(-c3ccccc3)c12`, the IC50 in the assay with HT-29 was over 100 µM; in assay [1], over 50 µM; in the assay with PC-3, over 100 µM; in the assay on HeLa it was over 100 µM.

As for `Nc1ccc(-c2[nH]nc3nnc(N)c-3c2-c2ccc(N)cc2)cc1`, the results for the IC50 (with HT-29; in assay [1]; in the assay with HeLa) were 10.5 µM, over 50 µM and over 100 µM, respectively.

Consider `Cc1n[nH]c2nnc(N)c-2c1-c1ccccc1`, for which the concentration for half-maximal inhibition (IC50) in the assay with HT-29 was over 100 µM; in assay [1] it was over 50 µM; in the assay with PC-3 it was 72.4 µM; with HeLa, 88.3 µM.

Regarding `Nc1[nH]nc2nnc(-c3ccco3)c(-c3ccco3)c12`, the IC50 in the assay on HT-29 is over 100 µM; in assay [1], 1.5 µM; in the assay with HeLa it was over 100 µM.

`Cc1n[nH]c2nnc(N)c-2c1C`: the values for the IC50 (in the assay with HT-29; in assay [1]; with HeLa) were over 100 µM, over 50 µM and over 100 µM, respectively.

With `Nc1[nH]nc2nnc(-c3ccc(-c4ccccc4)cc3)c(-c3ccc(-c4ccccc4)cc3)c12`, the IC50 in the assay with HT-29 was over 100 µM; in assay [1], over 50 µM; with HeLa, over 100 µM.

For the compound `Nc1nn(CCOCCO)c2nnc(-c3ccccc3)c(-c3ccccc3)c12`, the IC50 in the assay with HT-29 is over 100 µM; in assay [1], over 50 µM; in the assay on PC-3, over 100 µM; with HeLa, over 100 µM.

`NNc1[nH]nc2nnc(-c3ccccc3)c(-c3ccccc3)c12`: the IC50 in assay [1] stood at 8.5 µM.

As for `O=C(Nc1ccccc1)Nc1[nH]nc2nnc(-c3ccccc3)c(-c3ccccc3)c12`, the IC50 was over 100 µM with HT-29, 9 µM in assay [1], over 100 µM with PC-3 and 2.93 µM with HeLa.

`CC(=O)Nc1nn(C(C)=O)c2nnc(-c3ccccc3)c(-c3ccccc3)c12`: the IC50 in the assay with HT-29 was over 100 µM; in assay [1], over 50 µM; in the assay with PC-3, over 100 µM; with HeLa, over 100 µM.

Turning to `Nc1[nH]nc2nnc(-c3ccc([N+](=O)[O-])cc3)c(-c3ccc([N+](=O)[O-])cc3)c12`, the concentration for half-maximal inhibition (IC50) in the assay on HT-29 is over 100 µM; in assay [1] it was over 50 µM; in the assay with HeLa, over 100 µM.

In the case of `CCNC(=O)Nc1[nH]nc2nnc(-c3ccco3)cc12`, half-maximal inhibition in assay [1] (IC50) required 8.8 µM. This counts as single-digit micromolar.

As to `Nc1[nH]nc2nnc(-c3ccco3)cc12`, the IC50 with HT-29 was over 100 µM; in assay [1], 5.3 µM; in the assay on PC-3, over 100 µM; in the assay with HeLa, over 100 µM.

Turning to `Nc1n[nH]c2nnc(-c3ccccc3)c(-c3ccccc3)c12`, the IC50 in the assay with HT-29 is over 100 µM; in assay [1], 3 µM and 6.1 µM; with PC-3, over 100 µM; in the assay on HeLa it was over 100 µM.

Regarding `Nc1nn(COCCO)c2nnc(-c3ccccc3)c(-c3ccccc3)c12`, the IC50 in the assay on HT-29 is over 100 µM; in assay [1], over 50 µM; in the assay with PC-3 it was over 100 µM; with HeLa it was over 100 µM.

Consider `CCNC(=O)Nc1[nH]nc2nnc(-c3ccccc3)c(-c3ccccc3)c12`, for which the half-inhibitory concentration (IC50) was over 100 µM in the assay with HT-29, 7.5 µM in assay [1], over 100 µM in the assay with PC-3 and 60.4 µM in the assay with HeLa.

Regarding `CC(=O)Nc1[nH]nc2nnc(-c3ccccc3)c(-c3ccccc3)c12`, the IC50 in the assay with HT-29 was over 100 µM; in assay [1] it was over 50 µM; in the assay on PC-3, over 100 µM; in the assay with HeLa it was over 100 µM.

Regarding `CC/N=C(\S)Nc1[nH]nc2nnc(-c3ccco3)cc12`, the IC50 in assay [1] is over 100 µM.

On to `Nc1n[nH]c2nnc(-c3ccccc3)cc12`, for which the 50% inhibitory concentration (IC50) was 80.8 µM with HT-29, over 50 µM in assay [1] and over 100 µM in the assay on HeLa.

Turning to `Nc1nn(Cc2ccccc2)c2nnc(-c3ccccc3)c(-c3ccccc3)c12`, the IC50 in the assay on HT-29 is over 100 µM; in assay [1], over 50 µM; in the assay with PC-3 it was over 100 µM; in the assay on HeLa, over 100 µM.

`CC(=O)n1nc(N)c2c(-c3ccccc3)c(-c3ccccc3)nnc21`: the IC50 in the assay on HT-29 is over 100 µM; in assay [1], over 50 µM; with PC-3 it was over 100 µM; with HeLa, over 100 µM.
